We go through 5 compounds from ChEMBL document CHEMBL1159388, “Steroidal glycosides from the rhizomes of Dioscorea spongiosa” (2003).

Where a SMILES comes first, the peptide text is derived from it. Bridges are numbered along the chain shown (N, C = ends). [ ]: non-standard residue; d: D form. Asu = N[C@@H](CCCCCC(=O)O)C(=O)O

Format in all cases: functional
Assay [1] can be described thus: Antiosteoporotic activity in mouse parietal bone assessed as inhibition of parathyroid hormone induced bone resorption by measuring 45Ca release at 200 uM by scintillation counting. Details: scale not given: the % may be the effect or the level left. The essentials: (§1)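 Mice aged 2 days received 45CaCl2 (2 μCi) subcutaneously; parietal bones were taken 2 days later and cultured on grids at the gas-liquid interface. Medium was Ham's F-12 with NaHCO3, 1.0 mM CaCl2 and 5% heat-inactivated horse serum, at 37 °C under 5% CO2. After 24 h preculture, bones were exposed to PTH (2×10^-9 M final) plus sample for 6 days, medium changed at day 3. Four bones per group.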

A short description of assay [2]: Antiosteoporotic activity in mouse parietal bone assessed as inhibition of parathyroid hormone induced bone resorption by measuring 45Ca release at 20 uM by scintillation counting. Further details: scale not given: the % may be the effect or the level left. The essentials:
as §1

A short description of assay [3]: Antiosteoporotic activity in mouse parietal bone assessed as inhibition of parathyroid hormone induced bone resorption at 200 uM. The essentials:
as §1

The nature of assay [4]: Antiosteoporotic activity in mouse parietal bone assessed as inhibition of parathyroid hormone induced bone resorption by measuring 45Ca release by scintillation counting. Further details: scale not given: the % may be the effect or the level left. The method, boiled down: as §1

In the case of `CC(C)CC[C@H](O)[C@@H](C)[C@H]1[C@@H](O[C@@H]2O[C@H](CO)[C@@H](O)[C@H](O)[C@H]2O)C[C@H]2[C@@H]3CC=C4C[C@@H](O[C@@H]5O[C@H](CO)[C@@H](O[C@@H]6O[C@@H](C)[C@H](O)[C@@H](O)[C@H]6O)[C@H](O)[C@H]5O[C@@H]5O[C@@H](C)[C@H](O)[C@@H](O)[C@H]5O)CC[C@]4(C)[C@H]3CC[C@]12C` [SPONGIOSIDES A], the Activity is recorded as 17.1% in assay [1] and 30.9% in assay [2]. Further, the “inhibition (INH)” value in assay [3] came to 63.6%.
As for `CC(=O)[C@H]1[C@@H](OC(=O)CCC(C)CO[C@@H]2O[C@H](CO)[C@@H](O)[C@H](O)[C@H]2O)C[C@H]2[C@@H]3CC=C4C[C@@H](O[C@@H]5O[C@H](CO)[C@@H](O[C@@H]6O[C@@H](C)[C@H](O)[C@@H](O)[C@H]6O)[C@H](O)[C@H]5O[C@@H]5O[C@@H](C)[C@H](O)[C@@H](O)[C@H]5O)CC[C@]4(C)[C@H]3CC[C@@]21C` (stereo partly drawn) [HYPOGLAUCIN G], the Activity was determined as 19.2% in assay [1] and 22.8% in assay [2]. Moreover, the “inhibition (INH)” value in assay [3] amounted to 66.7%.
Turning to `C=C[C@@H](CCCCC)O[C@H]1O[C@H](CO[C@@H]2OC[C@H](O)[C@H](O)[C@H]2O)[C@@H](O)[C@H](O)[C@H]1O`, the results for the Activity in assay [1] and in assay [2] were 20.7% and 23.8%, respectively. Also, the “inhibition (INH)” value in assay [3] is 61.6%.
In the same order, the values of `CO[C@]1(CC[C@@H](C)CO[C@@H]2O[C@H](CO)[C@@H](O)[C@H](O)[C@H]2O)O[C@H]2C[C@H]3[C@@H]4CC=C5C[C@@H](O[C@@H]6O[C@H](CO)[C@@H](O[C@@H]7O[C@@H](C)[C@H](O)[C@@H](O)[C@H]7O)[C@H](O)[C@H]6O[C@@H]6O[C@@H](C)[C@H](O)[C@@H](O)[C@H]6O)CC[C@]5(C)[C@H]4CC[C@]3(C)[C@H]2[C@@H]1C` [METHYLPROTODIOSCIN] are 17.4%, 24.9% and 89.9%.
On to `CC(C)C[C@H](NC(=O)[C@H](CCCCN)NC(=O)CNC(=O)[C@H](CC(C)C)NC(=O)[C@@H](NC(=O)[C@@H]1CCCCCC(=O)N[C@@H](CO)C(=O)N[C@@H](CC(N)=O)C(=O)N[C@@H](CC(C)C)C(=O)N[C@@H](CO)C(=O)N[C@@H]([C@@H](C)O)C(=O)N1)C(C)C)C(=O)N[C@@H](CO)C(=O)N[C@@H](CCC(N)=O)C(=O)N[C@@H](CCC(=O)O)C(=O)N[C@@H](CC(C)C)C(=O)N[C@@H](Cc1cnc[nH]1)C(=O)N[C@@H](CCCCN)C(=O)N[C@@H](CC(C)C)C(=O)N[C@@H](CCC(N)=O)C(=O)N[C@H](C(=O)N[C@@H](Cc1ccc(O)cc1)C(=O)N1CCC[C@H]1C(=O)N[C@@H](CCCNC(=N)N)C(=O)N[C@H](C(=O)N[C@@H](CC(=O)O)C(=O)N[C@H](C(=O)NCC(=O)N[C@@H](C)C(=O)NCC(=O)N[C@H](C(=O)N1CCC[C@H]1C(N)=O)[C@@H](C)O)C(C)C)[C@@H](C)O)[C@@H](C)O` [ELCITONIN] (SNLST[Asu]VLGKLSQELHKLQTYPRTDVGAGTP-NH2; lactam N-6), for which the Activity in assay [4] is 18.4%.
